Compound activity (PubChem BioAssay)
ARNT-TACC3 inh: disruptors of human ARNT/TACC3 interaction; Q9Y6A5; AlphaScreen His-ARNT PAS-B/GST-TACC3 binding, luminescence; TACC3 fragment carries E629A point mutation; inhibition, % at 9.99 µM; 390,000 tested, 0.66% active; AID 623870;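 active = mean inhibition of replicates at least 50% and at least half of replicates each reaching 50%; inconclusive = half or more replicates reach 50% but mean below 50%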;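 also: 0% = complete ARNT plus TACC3 wells and 100% = ARNT alone without TACC3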
HIF activator: HIF pathway transcriptional activation; U2OS HRE-luciferase reporter, luminescence; normalized: DMSO 0%, desferrioxamine 100%; activation, % at 7.5 µM (by protocol); 300,000 tested, 0.32% active; AID 1910;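 active = mean activation of at least 10% of the iron chelator positive control signal, with at least half of replicates also reaching 10%; inconclusive = mean and replicate majority disagree about reaching 10%; inactive = mean and most replicates under 10%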
T cruzi inh: T. cruzi replication inhibition. inhibition, % (no concentration beside the values). 300,000 tested, 1.4% active. T. cruzi beta-gal in NIH3T3, luminescence, 90 h. AID 1885;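 active = mean inhibition across valid replicates above about 55%, limit read from the data; inconclusive = mean below that limit but half or more replicates reach it; inactive = mean below it, under half of replicates reach it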;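 also: signal also drops with host cell toxicity which is not excluded here; 0% = plate median of DMSO wells and 100% = zero luminescence signal; higher percent means less beta-gal luminescence so fewer parasites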
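System: Mouse NIH/3T3 fibroblasts infected with β-gal-expressing T. cruzi Tulahuen C4 | Quantity: NIH/3T3 cells, 5,000 per well | Reagent: 5000 reporter trypomastigotes per well | Dosing: Compound pinned at 50 nL/well, DMSO | Schedule: 3 h host attachment, then at least 90 h co-culture | Detection: GalScreen luminescence, 60 min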
AI-2 QS mod: modulators of Vibrio harveyi AI-2 quorum sensing system; Vibrio harveyi JMH597 AI-2 luminescence/OD600 ratio, 9 h; hits give low values; strain lacks LuxN and CqsS sensors; 0 = neutral-control median; 300,000 tested, 0.4% active; activity change, % at 7.5 µM; in the data active = activity change below about -75%, passing the limit was not always enough; inconclusive = no clear call, values can overlap the other calls;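 also: luminescence divided by OD600 gain over 9 h not by final OD600 alone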
* marks the source's active call; other numbers are inactive results; ? = inconclusive; . = no result given. Sampled rows, rich in hits. Any-hit rate of the full collection: about 2%.

SMILES	ARNT-TACC3 inh	HIF activator	T cruzi inh	AI-2 QS mod
Cc1oc2c(C)c3oc(=O)c(CCC(=O)O)c(C)c3cc2c1-c1ccccc1	26*	1	-16	25
COc1ccc(CN(C)C[C@@H]2OCCCC[C@@H](C)Oc3ccc(NC(=O)CCC(F)(F)F)cc3C(=O)N([C@H](C)CO)C[C@@H]2C)cc1	-16	.	.	.
COc1ccc2c(c1)c(CC(=O)Nc1nnc(C3CC3)s1)c(C)n2C(=O)c1ccc(Cl)cc1	-1	7	57*	11
COC1=C(Nc2ccc(OC)cc2)C(=O)c2ccccc2C1=O	53*	-55	9	2
C[C@@H]1CN([C@@H](C)CO)C(=O)Cc2cc(NC(=O)CCC(F)(F)F)ccc2O[C@H]1CN(C)CC1CCCCC1	3	.	.	.
CC1CCCN(S(=O)(=O)c2ccc(C(=O)Nc3nnc(-c4ccccn4)o3)cc2)C1 (stereo not given)	.	0	-14	46
CN(C)c1nc(-c2ccccc2)ncc1S(=O)(=O)c1ccccc1	-8	0	17	-9
CCOc1ccc(Nc2nc(NCC3CCCO3)c3ccccc3n2)cc1 (stereo not given)	18	0	48	18
CCOc1cc(N2CCOCC2)c(OCC)cc1NC(C)C(=O)N1CCC(C)CC1 (stereo not given)	.	29*	43	7
Cc1cc(C(=O)N/N=C/c2ccc(C)s2)n[nH]1	.	2	2	18
CCOc1ccc(CN2CCN(Cc3cnc(-c4ccccc4)s3)CC2CCO)cc1 (stereo not given)	26	0	56*	2
CCN(CC)CCN(C(=O)c1ccc2c(c1)OCCO2)c1nc2ccc(C)cc2s1	.	4	69*	12
CN(C)c1ccc2c(c1)[C@@H]1C[C@H](CC(=O)O)O[C@H](CO)[C@@H]1O2	1	.	.	.
CCOC(=O)C1=C(c2ccccc2)O/C(=C(/C#N)C(F)(F)F)S1	.	3	70*	7
C[C@@H]1CCCCO[C@H](CN(C)C(=O)Nc2ccc(C(F)(F)F)cc2)[C@H](C)CN([C@H](C)CO)C(=O)c2cc(NS(=O)(=O)c3cccs3)ccc2O1	-6	.	.	.
CCOc1ccc(C(NC(=O)CC)c2c(O)ccc3ccccc23)cc1 (stereo not given)	1	1	-15	23
CN(C)c1nc(NCc2ccccc2)nc(SCC(=O)Nc2ccc(Cl)c(Cl)c2)n1	-2	-1	55*	14
Cc1ccc(S(=O)(=O)CC(=O)c2ccccc2)cc1	.	1	-2	-79*
C[C@@H]1CN([C@@H](C)CO)S(=O)(=O)c2ccc(C3=CCCCC3)cc2O[C@@H]1CN(C)C(=O)c1ccncc1	5	.	.	.
O=C(CCC(=O)Nc1cccc(Cl)c1)N/N=C/c1cc([N+](=O)[O-])ccc1O	-1	1	-5	-12
CC(C(=O)NC1CCCc2ccccc21)N1C(=O)C2CCCCC2C1=O (stereo not given)	-3	.	.	.
CCCCc1nnc(NC(=O)CN2C(=O)c3ccccc3C2=O)s1	-6	0	-7	-86*
C[C@@H]1CN([C@@H](C)CO)C(=O)c2cc(-c3ccccc3)cnc2O[C@H]1CN(C)C(=O)Cc1ccccc1	-1	.	.	.
Cc1ccc2nc(N(CCCN(C)C)C(=O)c3ccc(S(=O)(=O)N4CCCCCC4)cc3)sc2c1	16	-2	60*	3
Cc1ccc(S(=O)(=O)N(C)C[C@@H]2Oc3ccc(NC(=O)CCN4CCOCC4)cc3CC(=O)N([C@H](C)CO)C[C@H]2C)cc1	1	.	.	.
SMILES	ARNT-TACC3 inh	HIF activator	T cruzi inh	AI-2 QS mod
Cc1ccc(C(=O)NC(=S)Nc2ccc(Oc3ccc(Cl)cc3)cc2)cc1	-5	0	65*	12
C/C(Cn1nnc([N+](=O)[O-])n1)=N\NC(=O)c1ccccc1Cl	-5	0	56*	32
O=C(O)c1ccc(N/N=C/c2ccc3nccnc3c2)cc1	10	-2	-4	16
COc1ccc2c(ccc[n+]2CC(=O)c2ccc(C)cc2)c1	21	-12	32	7
Cc1c(Cl)cccc1NC(=O)c1ncn[nH]1	73*	0	-3	15
CC(Oc1ccc(Br)cc1)C(=O)Nc1nc(-c2ccccn2)cs1 (stereo not given)	29	1	69*	-60
Cc1[nH]c2ccc(F)cc2c1CCN(Cc1cccnc1)C(=S)Nc1cccc(F)c1	-6	-11	65*	9
CCC(C)COC(=O)C(C#N)c1nc2ccccc2nc1N1CCCCC1 (stereo not given)	3	-1	41	34
C[C@H]1CN([C@@H](C)CO)C(=O)CCCn2cc(nn2)CO[C@H]1CN(C)C(=O)Nc1ccc(-c2cccs2)cc1	-1	.	.	.
O=S(=O)(NCC(c1cccnc1)N1CCN(Cc2ccccc2)CC1)c1cc(F)ccc1F (stereo not given)	2	-1	59*	3
O=C(Nc1ccccc1)c1sccc1Oc1ccc([N+](=O)[O-])cc1F	2	0	63*	-9
